The source made the active and inactive calls. The calls are words filed in the database; no cut-off is given here.

Series [1] deals with A-375. Description: Cell cycle arrest in human A375 cells assessed as accumulation at S phase at 5 uM after 24 hrs by propidium iodide staining based flow cytometry (reference value: 21.3%). In kind it is functional.
The test system of series [2] is A-375. In words: Induction of apoptosis in human A375 cells assessed as necrotic cells at 10 uM after 24 hrs by Annexin V-FITC/PI staining based flow cytometry (reference value: 1.61%). In kind it is functional. In general terms: A flow cytometer gives signals particle by particle.
The nature of series [3]: Effect on total ERK1/2 protein level in human WM1361 cells after 30 mins by Western blot analysis. It counts as ADME, cell-based. The settings on record: 0.5 h. In short, it runs like this:
(§1)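 Western blot. Cells rinsed in cold PBS, lysed 30 min on ice in RIPA with protease inhibitors (1:100), cleared at 12,000 g, 4 °C. Protein measured by BCA, resolved by SDS-PAGE, transferred to PVDF, blocked in skim milk. Primary antibodies 1:500 overnight at 4 °C; secondary 1:5000 for 1 h at room temperature.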

Series [4] relates to A-375. Description: Cell cycle arrest in human A375 cells assessed as accumulation at G2/M phase at 2 uM after 48 hrs by propidium iodide staining based flow cytometry (reference value: 5.1%). It counts as functional.
Series [5] concerns the target T1, Serine/threonine-protein kinase B-raf (Homo sapiens, UniProt P15056). Description: Inhibition of wild type BRAF in human WM1361 cells assessed as decrease in MEK1/2 phosphorylation up to 5 uM after 30 mins by Western blot analysis. In kind it is cell-based.
The test system of series [6] is A-375. Description: Antiproliferative activity against human A375 cells after 48 hrs by MTT assay. In kind it is functional. The settings on record: A-375, 48 h. In short, it runs like this:
(§2)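 MTT reduction assay. Cell lines grown to log phase in DMEM with 10% FBS (A375 in DMEM with sodium pyruvate added), seeded at 10⁴ cells/well in 96-well plates. Three replicate wells per concentration, each assay run three times, GI50 averaged.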

The subject of series [7] is A-375. Description: Induction of apoptosis in human A375 cells assessed as late apoptotic cells at 5 uM after 24 hrs by Annexin V-FITC/PI staining based flow cytometry (reference value: 4.26%). In kind it is functional.
Series [8] concerns A-375. Description: Induction of apoptosis in human A375 cells assessed as early apoptotic cells at 2 uM after 24 hrs by Annexin V-FITC/PI staining based flow cytometry (reference value: 5.42%). It counts as functional. In a few lines:
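Apoptosis time course. A375 cells in 24-well plates (about 10⁵/well) at 2 µM for 0, 24, 48 and 72 h. Harvested by trypsin, washed in PBS, stained 15 min at room temperature in the dark with Annexin V-FITC/PI, analysed by flow cytometry.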

Series [9] relates to A-375. In words: Induction of apoptosis in human A375 cells assessed as late apoptotic cells at 10 uM after 24 hrs by Annexin V-FITC/PI staining based flow cytometry (reference value: 4.26%). It counts as functional.
The test system of series [10] is A-375. Description: Induction of apoptosis in human A375 cells assessed as necrotic cells at 2.5 uM after 24 hrs by Annexin V-FITC/PI staining based flow cytometry (reference value: 1.61%). In kind it is functional.
The test system of the next series is HT-29. In words: Antiproliferative activity against human HT-29 cells after 48 hrs by MTT assay. In kind it is functional. The settings on record: HT-29, 48 h. In short, it runs like this: as §2
The subject of series [11] is A-375. Description: Cell cycle arrest in human A375 cells assessed as accumulation at G1 phase at 2 uM after 72 hrs by propidium iodide staining based flow cytometry (reference value: 73.6%). It counts as functional.
In series [12] the target is T1, Serine/threonine-protein kinase B-raf. Description: Inhibition of recombinant human full length GST-tagged wild type BRAF expressed in baculovirus expression system using recombinant human full length N-terminal His-tagged MEK1 as substrate preincubated for 1 hr followed by substrate addition measured after 25 mins.
The subject of series [13] is A-375. In words: Effect on total MEK1/2 protein level in human A375 cells after 30 mins by Western blot analysis. It counts as ADME, cell-based. The settings on record: a-375, 0.5 h. In short, it runs like this:
as §1
(In general: Immunoblotting shows a protein as a band on a membrane.)

For series [14], the system named is A-375. Description: Cell cycle arrest in human A375 cells assessed as accumulation at G2/M phase at 2.5 uM after 24 hrs by propidium iodide staining based flow cytometry (reference value: 5.1%). In kind it is functional.
For series [15], the target named is T1, Serine/threonine-protein kinase B-raf. Description: Inhibition of wild type BRAF in human WM1361 cells assessed as decrease in ERK1/2 phosphorylation up to 5 uM after 30 mins by Western blot analysis. In kind it is cell-based.

T1 sequence (P15056 whole entry): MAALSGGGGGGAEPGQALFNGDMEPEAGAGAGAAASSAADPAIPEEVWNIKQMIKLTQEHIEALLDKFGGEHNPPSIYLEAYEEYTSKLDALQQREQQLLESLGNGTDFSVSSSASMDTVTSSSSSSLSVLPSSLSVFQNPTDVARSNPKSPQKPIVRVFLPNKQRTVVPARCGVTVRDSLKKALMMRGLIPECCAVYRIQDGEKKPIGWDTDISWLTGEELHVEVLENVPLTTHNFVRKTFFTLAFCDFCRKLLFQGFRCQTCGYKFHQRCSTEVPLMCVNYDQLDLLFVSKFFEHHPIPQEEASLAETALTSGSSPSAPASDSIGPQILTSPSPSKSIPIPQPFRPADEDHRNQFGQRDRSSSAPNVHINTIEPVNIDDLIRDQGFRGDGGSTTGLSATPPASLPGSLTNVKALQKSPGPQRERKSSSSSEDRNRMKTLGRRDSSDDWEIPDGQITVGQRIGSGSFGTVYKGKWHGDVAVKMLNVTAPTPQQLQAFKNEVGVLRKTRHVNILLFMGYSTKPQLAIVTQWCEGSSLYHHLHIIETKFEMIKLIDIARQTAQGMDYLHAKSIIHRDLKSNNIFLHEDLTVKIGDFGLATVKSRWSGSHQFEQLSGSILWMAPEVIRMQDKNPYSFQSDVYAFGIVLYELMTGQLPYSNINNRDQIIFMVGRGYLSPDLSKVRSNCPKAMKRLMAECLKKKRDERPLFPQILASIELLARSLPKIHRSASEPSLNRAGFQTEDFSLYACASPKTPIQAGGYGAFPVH

On to `COc1cccc(C2=NN(C(=S)Nc3ccccc3)C(c3ccc4c(c3)OCCO4)C2)c1` (stereo unspecified), for which the Activity in the series on A-375 [1] is reported as 28.4%; in the series on A-375 [2], 2.6%; in series [3] it was “Non-Toxic”; with A-375 [4] it was 15%; with A-375 [7] it was 8.1%; in the series with A-375 [8], 10.9%. In addition, the Activity in the series with A-375 [9] was 10.8%; with A-375 [10], 3.46%; with A-375 [11], 35.6%; in the series on A-375 [13], “Non-Toxic”; with A-375 [14] it was 8.2%. Moreover, the inhibition result in [5] and in [15] was “inactive” each time. Further, the GI50 in the series on A-375 [6] was 0.52 µM; in the series on HT-29, 2.92 µM. Further, the IC50 in series [12] was above 200 µM.

A word on the GI50: it is the concentration that inhibits growth by half. The low end stands for greater sensitivity of the cells, the high end for lower sensitivity of the cells. For orientation: IC50 means the concentration at which inhibition is half-maximal.
